The text below walks through data of PubChem BioAssay.

Active and inactive are the calls of the source.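 The calls were made as follows, unless noted: active = GFP response above 150% of the DMSO level; inconclusive = fewer than 70 events counted for a yeast strain; inactive = the rest.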

Assay [1] is described as follows: RPL19A-GFP modulators, yeast TOR pathway, confirmation, cell-based, S. cerevisiae, flow cytometry, cherry picks, mother/daughter gates (AID 2270;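 active = GFP response below 50% of the DMSO control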). The conditions noted are these: S. cerevisiae RPL19A-GFP strain, 3 h, at 10 µM, stronger effect = lower value, 100 = same GFP as DMSO wells. A general note: A flow cytometer gives signals particle by particle.
Assay [2] in a line: LAP4-GFP expression modulators in yeast, confirmation, cell-based, cherry picks, flow cytometry, mother/daughter gates (AID 2271;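 active = GFP response above 150% of the DMSO control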;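 also: ratio of sample to DMSO plate mean so 100% equals DMSO level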). To be noted: S. cerevisiae LAP4-GFP strain, 3 h, at 10 µM, stronger effect = higher value, 100 means same as DMSO control. Summed up:
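System: Alexa 633-stained baker's yeast GFP-fusion strain / Medium: synthetic complete (SC) yeast growth medium / Doses: compound at 10 µM, single point / Times: 3 h treatment at 30 °C with rotation / Detection: HT flow cytometry, GFP fluorescence channel / Benchmarks: DMSO-only negative wells, rapamycin 400 ng/mL positive wells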

A short description of assay [3]: modulators of MEP2-GFP levels in yeast, confirmation, S. cerevisiae, flow cytometry GFP, cherry picks (AID 2272;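 active = GFP response above 150% of the DMSO control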;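 also: ratio of well signal to plate DMSO mean so 100% equals DMSO level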). The conditions noted are these: S. cerevisiae MEP2-GFP strain, 3 h, at 10 µM, stronger effect = higher value.
The nature of assay [4]: AGP1-GFP expression modulators, hit retest, confirmation, cell-based, flow cytometry, S. cerevisiae, cherry picks (AID 2273).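 Also: median GFP channel fluorescence over the whole cell population gate.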 The conditions noted are these: S. cerevisiae AGP1-GFP strain, 3 h, at 10 µM.
A short description of assay [5]: modulators of CIT2-GFP expression in yeast, confirmation, S. cerevisiae, GFP fusion, cherry picks, mother/daughter gates (AID 2274). The conditions noted are these: S. cerevisiae CIT2-GFP strain, flow cytometry, 3 h, at 10 µM, stronger effect = higher value.
The mark [6] stands for this setting: measured here: daughter cell gate.
Where [7] appears, read: measured here: mother cell gate.
Where [8] appears, read: measured here: daughter cell gate response.
Where [9] appears, read: measured here: mother cell gate response.

Consider `Cc1ccc(C(=O)NNC(=S)NC(=O)COc2ccccc2)cc1`, for which the GFP response vs DMSO was 122% (inactive) in assay [1], 92.1% in assay [1] (setting [6]), 110% in assay [1] (setting [7]) and 153% (inactive) in assay [3]. Besides, the values for the GFP response relative to DMSO in assay [2], in assay [2] (setting [8]) and in assay [2] (setting [9]) were 223% (active), 186% and 203%, respectively. Also, the GFP response, % of DMSO is 134% (inactive) in assay [4], 138% (inactive) in assay [5], 139% in assay [5] (setting [6]) and 110% in assay [5] (setting [7]).
With `CS(=O)(=O)N1N=C(c2ccco2)CC1c1ccc(Br)cc1` (stereo not drawn), the GFP response vs DMSO was 98.4% (inactive) in assay [1], 98.1% in assay [1] (setting [6]), 99.2% in assay [1] (setting [7]) and 100% (inactive) in assay [3]. The GFP response relative to DMSO in assay [2] was 103% (inactive); in assay [2] (setting [8]) it was 104%; in assay [2] (setting [9]), 103%. The GFP response, % of DMSO in assay [4] was 96.8% (inactive); in assay [5], 103% (inactive); in assay [5] (setting [6]) it was 103%; in assay [5] (setting [7]) it was 101%.
As to `O=C1C(Cl)=C(Nc2ccc(F)cc2)C(=O)N1CCc1ccccc1`, the GFP response vs DMSO in assay [1] is 100% (inactive); in assay [1] (setting [6]), 99.3%; in assay [1] (setting [7]), 101%; in assay [3], 101% (inactive). Moreover, the results for the GFP response relative to DMSO in assay [2], in assay [2] (setting [8]) and in assay [2] (setting [9]) were 95.7% (inactive), 95.9% and 96.2%, respectively. Besides, the GFP response, % of DMSO in assay [4] was 104% (inactive); in assay [5] it was 100% (inactive); in assay [5] (setting [6]), 101%; in assay [5] (setting [7]) it was 99.3%.
For `C=CCNC(=S)N/N=C(\C)c1cccc(OC)c1`, the GFP response vs DMSO in assay [1] is 100% (inactive); in assay [1] (setting [6]), 102%; in assay [1] (setting [7]) it was 101%; in assay [3] it was 99.5% (inactive). Moreover, the values for the GFP response relative to DMSO in assay [2], in assay [2] (setting [8]) and in assay [2] (setting [9]) were 98.8% (inactive), 99.3% and 97.5%, respectively. In addition, the GFP response, % of DMSO in assay [4] was 95.2% (inactive); in assay [5], 96.4% (inactive); in assay [5] (setting [6]) it was 96.4%; in assay [5] (setting [7]) it was 93.3%.
Take `COc1cc(-c2nc3ccccn3c2NCC2CCCO2)ccc1O` (stereo not drawn): the GFP response vs DMSO in assay [1] was 102% (inactive); in assay [1] (setting [6]) it was 106%; in assay [1] (setting [7]), 102%; in assay [3], 106% (inactive). For the same molecule, the GFP response relative to DMSO was 93% (inactive) in assay [2], 95% in assay [2] (setting [8]) and 88.7% in assay [2] (setting [9]). The GFP response, % of DMSO is 103% (inactive) in assay [4], 106% (inactive) in assay [5], 108% in assay [5] (setting [6]) and 104% in assay [5] (setting [7]).
Consider `O=C1Nc2ccccc2/C1=C\C(=O)c1ccccc1`, for which the GFP response vs DMSO in assay [1] is 99% (inactive); in assay [1] (setting [6]) it was 96.4%; in assay [1] (setting [7]), 91.9%; in assay [3] it was 128% (inactive). Also, the results for the GFP response relative to DMSO in assay [2], in assay [2] (setting [8]) and in assay [2] (setting [9]) were 228% (active), 180% and 236%, respectively. Also, the GFP response, % of DMSO in assay [4] was 103% (inactive); in assay [5], 109% (inactive); in assay [5] (setting [6]), 110%; in assay [5] (setting [7]), 104%.
On to `COc1ccc(-c2nnc(NC(=O)c3ccc([N+](=O)[O-])o3)o2)c(OC)c1`, for which the GFP response vs DMSO was 101% (inactive) in assay [1], 100% in assay [1] (setting [6]), 101% in assay [1] (setting [7]) and 100% (inactive) in assay [3]. The values for the GFP response relative to DMSO in assay [2], in assay [2] (setting [8]) and in assay [2] (setting [9]) were 95.4% (inactive), 92.8% and 96.1%, respectively. Also, the GFP response, % of DMSO in assay [4] was 98% (inactive); in assay [5] it was 105% (inactive); in assay [5] (setting [6]), 105%; in assay [5] (setting [7]), 103%.
Consider `Cc1ccccc1C(=O)Nc1cccc(N)c1`, for which the GFP response vs DMSO is 99% (inactive) in assay [1], 98.6% in assay [1] (setting [6]), 98.6% in assay [1] (setting [7]) and 101% (inactive) in assay [3]. The GFP response relative to DMSO in assay [2] is 93.1% (inactive); in assay [2] (setting [8]), 94.2%; in assay [2] (setting [9]), 94.1%. The GFP response, % of DMSO in assay [4] is 105% (inactive); in assay [5], 97.3% (inactive); in assay [5] (setting [6]), 95.6%; in assay [5] (setting [7]), 96.8%.
Consider `COc1cc(/C=C2/N=C(c3ccccc3)OC2=O)c(F)cc1OCc1ccccc1`, for which the GFP response vs DMSO was 99.1% (inactive) in assay [1], 100% in assay [1] (setting [6]), 98% in assay [1] (setting [7]) and 101% (inactive) in assay [3]. In addition, the GFP response relative to DMSO in assay [2] was 98.9% (inactive); in assay [2] (setting [8]), 102%; in assay [2] (setting [9]), 98.4%. The GFP response, % of DMSO in assay [4] was 108% (inactive); in assay [5], 106% (inactive); in assay [5] (setting [6]), 105%; in assay [5] (setting [7]), 106%.
For `O=C1/C(=C\c2ccc(O)c(O)c2)SC(=S)N1Cc1ccccc1`, the GFP response vs DMSO in assay [1] was 100% (inactive); in assay [1] (setting [6]) it was 99.1%; in assay [1] (setting [7]), 100%; in assay [3] it was 141% (inactive). Also, the results for the GFP response relative to DMSO in assay [2], in assay [2] (setting [8]) and in assay [2] (setting [9]) were 116% (inactive), 117% and 116%, respectively. Moreover, the GFP response, % of DMSO in assay [4] is 97.2% (inactive); in assay [5] it was 113% (inactive); in assay [5] (setting [6]) it was 119%; in assay [5] (setting [7]) it was 108%.
On to `Cc1cc(Br)c2c(c1)/C(=C/C(=O)c1cccs1)C(=O)N2`, for which the GFP response vs DMSO in assay [1] was 99.6% (inactive); in assay [1] (setting [6]), 99.1%; in assay [1] (setting [7]), 99.2%; in assay [3], 105% (inactive). The GFP response relative to DMSO in assay [2] was 115% (inactive); in assay [2] (setting [8]), 115%; in assay [2] (setting [9]) it was 117%. Further, the GFP response, % of DMSO in assay [4] was 107% (inactive); in assay [5] it was 98.4% (inactive); in assay [5] (setting [6]) it was 93.7%; in assay [5] (setting [7]), 95.7%.
With `CCCCNC(=O)c1ccc2c(SCC(=O)O)c3c(nc2c1)CCCC3`, the GFP response vs DMSO in assay [1] was 98.7% (inactive); in assay [1] (setting [6]), 96.7%; in assay [1] (setting [7]), 99%; in assay [3], 99.5% (inactive). Also, the results for the GFP response relative to DMSO in assay [2], in assay [2] (setting [8]) and in assay [2] (setting [9]) were 101% (inactive), 104% and 97.5%, respectively. The GFP response, % of DMSO is 98% (inactive) in assay [4], 97.8% (inactive) in assay [5], 98.3% in assay [5] (setting [6]) and 98% in assay [5] (setting [7]).
Take `COc1ccc(N2C(=O)C(Cl)=C(Nc3ccccc3O)C2=O)cc1`: the GFP response vs DMSO in assay [1] is 99.6% (inactive); in assay [1] (setting [6]) it was 98.8%; in assay [1] (setting [7]), 100%; in assay [3] it was 112% (inactive). The GFP response relative to DMSO in assay [2] was 102% (inactive); in assay [2] (setting [8]) it was 101%; in assay [2] (setting [9]), 103%. For the same molecule, the GFP response, % of DMSO in assay [4] was 98.8% (inactive); in assay [5], 100% (inactive); in assay [5] (setting [6]) it was 95.6%; in assay [5] (setting [7]) it was 99.3%.
